By IC50 is commonly meant the concentration that gives 50% inhibition. Read a low IC50 as inhibition by little substance.

These results are taken from ChEMBL document CHEMBL4270633, “Discovery of novel vinyl sulfone derivatives as anti-tumor agents with microtubule polymerization inhibitory and vascular disrupting activities” (Eur J Med Chem, 2018).

Activity calls are given as the source filed them. No cut-off for these calls is given here.

One series relates to Mus musculus. The series can be described thus: Toxicity in ICR mouse implanted with mouse H22 cells assessed as decrease in body weight at 8 mg/kg, iv administered once in 2 days for 21 days. Type of series: organism-based. To be noted: in vivo. The essentials:
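H22 s.c. allograft in male ICR mice, groups of six. Dosing i.v. at 15 or 30 mg/kg once daily for 21 days (10% DMF/2% Tween 80/88% saline), or 8 mg/kg once every 2 days. Body weight recorded every 2 days.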

In another series the test system is H22. The series is described as follows: Antitumor activity against mouse H22 cells implanted in ICR mouse assessed as tumor growth inhibition at 8 mg/kg, iv administered once in 2 days for 21 days relative to control. The class given is functional. To be noted: read-out: TGI. The method in brief: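 Male ICR mice, five weeks old, inoculated s.c. in the right flank with 1 × 10^6 H22 cells. After one day, randomized into groups of six. Given i.v. 15 or 30 mg/kg daily for 21 days in 10% DMF/2% Tween 80/88% saline, or 8 mg/kg every 2 days; vehicle control given i.v. Tumors excised and weighed; inhibition (%) = (1 − treated/control mean tumor weight) × 100.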

Series [1] can be described thus: Inhibition of porcine brain tubulin polymerization after 30 mins by spectrophotometric method. Set-up: species or system Sus scrofa. The essentials: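 Purified tubulin (2 mg/mL) in PEM buffer (80 mM PIPES pH 6.9, 0.5 mM EGTA, 2 mM MgCl2, 15% glycerol), preincubated on ice with compound or DMSO vehicle, then GTP added. Absorbance at 340 nm followed at 37 °C for 30 min. IC50 derived from area under the polymerization curve.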

The next series relates to A549. The series is described as follows: Antiproliferative activity against human A549 cells after 72 hrs by MTT assay. The class given is functional, cell-based. The following applies: A549, 72 h. The essentials:
(§1)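 Cells seeded and held 24 h at 37 °C, 5% CO2, then exposed to a concentration series in medium with 0.1% DMSO for 72 h. MTT (5 mg/mL in PBS) added for 4 h and OD read at 490 nm. IC50 taken from dose-response curves; mean ± SD of at least three independent experiments.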
In general terms: Formazan colour is commonly taken as a measure of viable cells.

The subject of the next series is HepG2. The series is described as follows: Antiproliferative activity against human HepG2 cells after 72 hrs by MTT assay. The class given is functional, cell-based. To be noted: HepG2, 72 h. The method in brief:
as §1

Series [2] has as its system K562. The series can be described thus: Antiproliferative activity against human K562 cells at 0.1 uM after 72 hrs by MTT assay relative to control. Type of series: functional.
Series [3] relates to K562. The series can be described thus: Antiproliferative activity against human K562 cells at 1 uM after 72 hrs by MTT assay. The class given is functional, cell-based.
Series [4] concerns K562. The series is described as follows: Antiproliferative activity against human K562 cells after 72 hrs by MTT assay. The following applies: K562, 72 h. Type of series: functional, cell-based. The method in brief:
as §1

As for `CC(=O)O[C@H]1C(=O)[C@@]2(C)[C@H]([C@H](OC(=O)c3ccccc3)[C@]3(O)C[C@H](OC(=O)[C@H](O)[C@@H](NC(=O)c4ccccc4)c4ccccc4)C(C)=C1C3(C)C)[C@]1(OC(C)=O)CO[C@@H]1C[C@@H]2O` [PACLITAXEL], in the series on Mus musculus, the Activity entry is on record as “Toxic”. The inhibition in vivo at 8 mg/kg with H22 turned out to be 74.6%.

For `COc1ccc(/C=C/S(=O)(=O)c2cc(OC)c(OC)c(OC)c2)cc1O`, the IC50 in series [1] amounted to 8.23 µM; in the series with A549 it was 2.28 µM; with HepG2 it was 0.267 µM; with K562 [4] it was 0.219 µM. For the same molecule, in the series with K562 [2], the Activity was found to be 35.3%. In addition, the outcome in the series with K562 [3] was Active.
